For the experiment, the system named is human platelets, SFLLRN-induced actin polymerization, FITC-phalloidin flow. As to the kind of experiment: blockers of PAR1 peptide-driven F-actin formation – cell-based, FITC-phalloidin flow cytometry, human platelets, selectivity assay for platelet granule secretion inhibitor project, late-stage follow-up (AID 2655). Conditions: at 10 µM; active compounds read high. The method, boiled down: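 Test system – Gel-filtered platelets · Reagent – 5 µM SFLLRN or none · Compound – 10 µM single dose, 0.3% DMSO · Schedule – 20 min compound, 15 min SFLLRN, 37 °C · Signal – FITC-phalloidin flow cytometry in fixed, permeabilized platelets · Control set – 0.3% DMSO vehicle samples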

For orientation: inhibition means how much of the control response was suppressed. Consider `O=C(Nc1cccc(NC(=O)c2ccccc2Cl)c1)c1ccco1`, for which the inhibition was 71.4%.

On to `CCCC(=O)Nc1cccc(NC(=O)c2ccccc2Br)c1`, for which the inhibition is 80.4%.

The values are drawn from PubChem BioAssay AID2655 (Broad Institute, 2010).
